Test results reported in ChEMBL document CHEMBL1649423, “Inhibition of lymphoid tyrosine phosphatase by benzofuran salicylic acids” (J Med Chem, 2011).
pIC50: −log10 of the molar value.

Assays:
[1] = molecular target: T1, Tyrosine-protein phosphatase non-receptor type 1 (Homo sapiens, UniProt P18031); assay: Inhibition of PTP1B
T1 sequence (P18031 whole entry): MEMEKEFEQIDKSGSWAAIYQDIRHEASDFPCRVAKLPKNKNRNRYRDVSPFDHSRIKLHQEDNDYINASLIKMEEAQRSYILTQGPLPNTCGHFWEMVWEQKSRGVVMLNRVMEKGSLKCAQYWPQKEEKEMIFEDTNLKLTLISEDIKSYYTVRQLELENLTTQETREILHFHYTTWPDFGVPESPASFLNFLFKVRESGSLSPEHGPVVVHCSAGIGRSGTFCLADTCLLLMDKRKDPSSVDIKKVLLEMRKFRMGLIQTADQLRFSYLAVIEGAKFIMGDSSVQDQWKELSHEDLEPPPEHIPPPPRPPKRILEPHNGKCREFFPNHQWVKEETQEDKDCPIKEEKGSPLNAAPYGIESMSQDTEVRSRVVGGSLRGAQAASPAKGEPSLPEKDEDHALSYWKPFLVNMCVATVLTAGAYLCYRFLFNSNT
Summary of the method: (§1)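 Fluorometric DiFMUP hydrolysis at 30 C in 50 mM Bis-Tris pH 6.0 (ionic strength 50 mM with NaCl), 1 mM DTT, 5% DMSO, 1% PEG8000. DiFMUP fixed at each PTP's Km. Initial rates read at ex 360/em 460 nm across several compound concentrations. No-enzyme control used to correct for nonenzymatic hydrolysis. HePTP was recombinant in-house; PTP1B, Shp1, CD45 and LAR were commercial recombinant enzymes.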

[2] = molecular target: T2, Receptor-type tyrosine-protein phosphatase C (Homo sapiens, UniProt P08575); assay: Inhibition of CD45; summary of the method: as §1
T2 sequence (P08575 whole entry): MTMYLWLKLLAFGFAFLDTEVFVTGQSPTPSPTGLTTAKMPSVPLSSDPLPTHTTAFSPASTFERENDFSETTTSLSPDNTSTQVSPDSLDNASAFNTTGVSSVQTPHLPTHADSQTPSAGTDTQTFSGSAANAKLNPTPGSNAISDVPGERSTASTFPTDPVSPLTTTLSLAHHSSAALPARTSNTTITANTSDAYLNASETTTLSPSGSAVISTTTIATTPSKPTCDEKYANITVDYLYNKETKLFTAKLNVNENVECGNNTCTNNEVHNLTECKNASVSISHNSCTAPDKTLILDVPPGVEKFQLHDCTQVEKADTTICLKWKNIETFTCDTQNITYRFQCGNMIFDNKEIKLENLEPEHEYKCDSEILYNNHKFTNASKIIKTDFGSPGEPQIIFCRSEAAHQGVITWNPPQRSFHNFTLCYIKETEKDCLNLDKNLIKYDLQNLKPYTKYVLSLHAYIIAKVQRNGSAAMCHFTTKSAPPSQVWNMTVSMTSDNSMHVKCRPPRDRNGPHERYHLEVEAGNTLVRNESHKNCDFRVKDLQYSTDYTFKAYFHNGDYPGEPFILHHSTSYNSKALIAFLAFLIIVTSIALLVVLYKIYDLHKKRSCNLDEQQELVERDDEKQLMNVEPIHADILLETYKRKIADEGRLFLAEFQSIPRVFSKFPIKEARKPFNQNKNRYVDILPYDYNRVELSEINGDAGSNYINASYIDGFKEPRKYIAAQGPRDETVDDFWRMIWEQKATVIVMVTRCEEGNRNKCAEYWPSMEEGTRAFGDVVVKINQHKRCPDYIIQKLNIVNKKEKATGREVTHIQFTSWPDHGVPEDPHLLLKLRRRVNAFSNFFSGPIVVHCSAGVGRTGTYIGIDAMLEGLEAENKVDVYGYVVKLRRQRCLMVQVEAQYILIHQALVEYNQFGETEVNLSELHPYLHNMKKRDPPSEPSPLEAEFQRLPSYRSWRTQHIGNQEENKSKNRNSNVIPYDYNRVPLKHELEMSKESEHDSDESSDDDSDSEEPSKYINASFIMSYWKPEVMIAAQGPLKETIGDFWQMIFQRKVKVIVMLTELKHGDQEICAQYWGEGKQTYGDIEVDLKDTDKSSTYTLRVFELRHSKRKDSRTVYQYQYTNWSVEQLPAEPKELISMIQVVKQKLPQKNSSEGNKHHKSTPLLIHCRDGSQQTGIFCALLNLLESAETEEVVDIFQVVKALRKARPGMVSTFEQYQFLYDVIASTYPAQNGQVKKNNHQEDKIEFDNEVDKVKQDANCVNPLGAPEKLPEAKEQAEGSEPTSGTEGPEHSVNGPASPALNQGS

[3] = molecular target: T3, Tyrosine-protein phosphatase non-receptor type 7 (Homo sapiens, UniProt P35236); assay: Inhibition of HePTP; summary of the method: as §1
T3 sequence (P35236 whole entry): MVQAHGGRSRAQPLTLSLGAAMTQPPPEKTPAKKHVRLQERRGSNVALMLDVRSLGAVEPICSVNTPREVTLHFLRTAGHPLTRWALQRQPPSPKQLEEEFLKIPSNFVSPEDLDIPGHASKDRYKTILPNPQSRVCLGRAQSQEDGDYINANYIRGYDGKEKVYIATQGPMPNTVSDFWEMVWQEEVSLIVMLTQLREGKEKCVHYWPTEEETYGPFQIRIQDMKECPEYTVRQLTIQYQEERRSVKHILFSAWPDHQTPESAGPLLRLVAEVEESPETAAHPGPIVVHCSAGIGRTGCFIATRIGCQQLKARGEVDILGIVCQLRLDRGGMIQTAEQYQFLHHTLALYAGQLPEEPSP

[4] = molecular target: Receptor-type tyrosine-protein phosphatase F (Homo sapiens, UniProt P10586); assay: Inhibition of LAR; summary of the method: as §1
Sequence of Receptor-type tyrosine-protein phosphatase F (P10586 whole entry): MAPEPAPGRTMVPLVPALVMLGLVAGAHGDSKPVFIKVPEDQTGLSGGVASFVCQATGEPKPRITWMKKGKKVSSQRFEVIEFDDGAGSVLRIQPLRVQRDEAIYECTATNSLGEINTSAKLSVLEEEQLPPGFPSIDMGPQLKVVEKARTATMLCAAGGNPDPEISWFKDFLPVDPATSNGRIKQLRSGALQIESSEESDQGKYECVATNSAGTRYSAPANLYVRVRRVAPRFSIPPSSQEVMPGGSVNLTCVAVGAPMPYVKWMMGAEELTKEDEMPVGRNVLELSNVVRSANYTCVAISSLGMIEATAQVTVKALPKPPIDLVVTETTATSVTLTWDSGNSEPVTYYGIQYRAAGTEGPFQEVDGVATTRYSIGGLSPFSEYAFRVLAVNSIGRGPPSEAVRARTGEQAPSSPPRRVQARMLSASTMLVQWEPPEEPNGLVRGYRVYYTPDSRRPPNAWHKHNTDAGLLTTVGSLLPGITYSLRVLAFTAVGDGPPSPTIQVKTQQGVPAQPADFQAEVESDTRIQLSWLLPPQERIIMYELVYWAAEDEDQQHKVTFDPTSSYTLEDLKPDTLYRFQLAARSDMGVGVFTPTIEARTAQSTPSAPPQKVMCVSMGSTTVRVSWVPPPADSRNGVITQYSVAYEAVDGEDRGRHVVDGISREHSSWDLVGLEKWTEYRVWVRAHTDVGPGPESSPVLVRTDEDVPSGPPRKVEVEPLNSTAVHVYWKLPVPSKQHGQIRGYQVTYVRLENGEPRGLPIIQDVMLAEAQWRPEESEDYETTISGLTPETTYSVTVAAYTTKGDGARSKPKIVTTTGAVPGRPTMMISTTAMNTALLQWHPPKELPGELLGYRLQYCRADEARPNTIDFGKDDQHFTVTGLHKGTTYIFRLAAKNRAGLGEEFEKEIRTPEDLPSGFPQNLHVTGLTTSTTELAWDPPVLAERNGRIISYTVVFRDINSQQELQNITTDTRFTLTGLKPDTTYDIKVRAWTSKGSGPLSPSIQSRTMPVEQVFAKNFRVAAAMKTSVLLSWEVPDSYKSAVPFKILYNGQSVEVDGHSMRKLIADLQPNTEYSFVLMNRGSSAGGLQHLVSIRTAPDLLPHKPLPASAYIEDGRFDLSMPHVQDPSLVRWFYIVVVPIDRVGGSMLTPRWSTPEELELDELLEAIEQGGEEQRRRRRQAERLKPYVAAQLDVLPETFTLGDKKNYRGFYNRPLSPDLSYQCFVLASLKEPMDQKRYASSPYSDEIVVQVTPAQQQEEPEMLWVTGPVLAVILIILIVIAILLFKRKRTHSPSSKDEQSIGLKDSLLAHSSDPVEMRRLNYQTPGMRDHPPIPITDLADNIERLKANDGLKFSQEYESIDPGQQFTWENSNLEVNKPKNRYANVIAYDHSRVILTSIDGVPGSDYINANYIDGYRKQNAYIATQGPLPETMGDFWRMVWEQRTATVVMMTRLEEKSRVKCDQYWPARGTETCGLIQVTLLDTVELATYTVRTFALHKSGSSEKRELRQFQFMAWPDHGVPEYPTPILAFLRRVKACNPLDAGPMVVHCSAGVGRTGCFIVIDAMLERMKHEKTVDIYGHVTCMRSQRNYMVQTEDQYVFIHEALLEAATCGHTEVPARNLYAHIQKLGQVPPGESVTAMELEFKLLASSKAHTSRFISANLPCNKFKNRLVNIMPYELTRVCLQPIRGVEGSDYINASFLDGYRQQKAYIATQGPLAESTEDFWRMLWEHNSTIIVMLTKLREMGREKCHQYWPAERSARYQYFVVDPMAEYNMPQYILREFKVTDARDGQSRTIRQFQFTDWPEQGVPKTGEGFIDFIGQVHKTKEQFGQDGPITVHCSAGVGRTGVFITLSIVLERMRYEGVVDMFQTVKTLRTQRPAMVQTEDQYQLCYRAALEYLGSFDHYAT

Compound | pIC50 [1] | pIC50 [2] | pIC50 [3] | pIC50 [4]
COc1ccc(-c2oc3cc(O)c(C(=O)O)cc3c2-c2cn(CCCC(=O)Nc3cccc4ccccc34)nn2)cc1 | 6.72 | 6.39 | 5.43 | 4.59
COC(=O)c1cc2c(-c3cn(CCCC(=O)Nc4ccc(Cl)c5ccccc45)nn3)c(-c3ccccc3)oc2cc1O | 4.94 | 4.79 | 4.49 | 4.35
Cc1ccc(-c2oc3cc(O)c(C(=O)O)cc3c2-c2cn(CCCC(=O)Nc3ccc(Cl)c4ccccc34)nn2)cc1 | 6.69 | 5.98 | 5.43 | 4.63
Cc1ccc(-c2oc3cc(O)c(C(=O)O)cc3c2-c2cn(CCCC(=O)Nc3cccc4ccccc34)nn2)cc1 | 6.67 | 6.17 | 5.39 | 4.44
COc1ccc2nc(NC(=O)CCCn3cc(-c4c(-c5cccc(C)c5)oc5cc(O)c(C(=O)O)cc45)nn3)sc2c1 | 6.66 | 6.06 | 5.20 | 4.40
